ChEMBL document CHEMBL4196069 (Eur J Med Chem, 2018)

Columns and labels:
Bel7402/5-FU = experiment: Antiproliferative activity against human Bel7402/5-FU cells after 72 hrs by MTT assay; assay type: functional, cell-based
How it was run: (§1)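 Cells pre-incubated 24 h at 37 °C in humidified 5% CO2, then exposed to compounds for 72 h. MTT (5 mg/mL) was added for 4 h, formazan was dissolved in DMSO, and OD was read at 570 nm. Vehicle control was 0.1% DMSO. IC50 was calculated from inhibition ratios as the mean ± SD of three independent experiments.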

L02 = experiment: Antiproliferative activity against human LO2 cells after 72 hrs by MTT assay; assay type: cell-based; conditions: L02, 72 h; how it was run: as §1
[1] = Selectivity index, ratio of IC50 for human LO2 cells to IC50 for human Bel7402 cells; assay type: toxicity; conditions: LO2 cells versus Bel7402 cells, read-out: Ratio IC50
How it was run: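 Selectivity index = IC50(L-O2)/IC50(Bel-7402), both IC50s from the 72 h MTT assay (mean of three independent experiments).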

HL-60 = experiment: Antiproliferative activity against human HL60 cells after 72 hrs by MTT assay; assay type: functional, cell-based; conditions: HL-60, 72 h; how it was run: as §1
Bel-7402 = experiment: Antiproliferative activity against human Bel7402 cells after 72 hrs by MTT assay; assay type: functional, cell-based; conditions: Bel-7402, 72 h; how it was run: as §1
PC-3 = experiment: Antiproliferative activity against human PC3 cells after 72 hrs by MTT assay; assay type: functional, cell-based; conditions: PC-3, 72 h; how it was run: as §1

Compound | IC50 (Bel7402/5-FU) [µM] | IC50 (L02) [µM] | selectivity ratio [1] | IC50 (HL-60) [µM] | IC50 (Bel-7402) [µM] | IC50 (PC-3) [µM]
COC(=O)[C@H](Cc1ccc(N(CCCl)CCCl)cc1)NC(=O)CCC(=O)O[C@@H]1C[C@H]2[C@H](O)/C=C/C(=O)O[C@@H](C)CCC/C=C/[C@@H]2C1 | 3.05 | 4.57 | 3.1 | 14.4 | 1.49 | 17.6
O=C(O)CCCc1ccc(N(CCCl)CCCl)cc1 [CHLORAMBUCIL] | > 80 | > 80 |  | 11.6 | > 80 | 40.4
C[C@H]1CCC/C=C/[C@@H]2C[C@H](O)C[C@H]2[C@H](OC(=O)CCCc2ccc(N(CCCl)CCCl)cc2)/C=C/C(=O)O1 | 8.35 | 29.6 | 15.3 | 12.6 | 1.93 | 1.37
C[C@H]1CCC/C=C/[C@@H]2C[C@H](OC(=O)c3ccc(N(CCCl)CCCl)cc3)C[C@H]2[C@H](O)/C=C/C(=O)O1 | 4.05 | 9.51 | 6.6 | 8.25 | 1.45 | 10.6
COC(=O)[C@H](Cc1ccc(N(CCCl)CCCl)cc1)NC(=O)CCC(=O)O | > 80 | 32.9 | 1.37 | 6.02 | 23.9 | > 80
COC(=O)[C@H](Cc1ccc(N(CCCl)CCCl)cc1)NC(=O)CCC(=O)O[C@@H]1/C=C/C(=O)O[C@@H](C)CCC/C=C/[C@@H]2C[C@H](O)C[C@H]21 | 4.6 | 5.16 | 3.8 | 1.52 | 1.37 | 14.5
O=c1[nH]cc(F)c(=O)[nH]1 [FLUOROURACIL] | > 80 |  |  | 2.37 | 18.5 | 23.9
COC(=O)[C@H](Cc1ccc(N(CCCl)CCCl)cc1)NC(=O)CCC(=O)O[C@@H]1C[C@@H]2[C@H](/C=C/CCC[C@H](C)OC(=O)/C=C/[C@H]2OC(=O)CCC(=O)N[C@@H](Cc2ccc(N(CCCl)CCCl)cc2)C(=O)OC)C1 | 7.47 | 29.9 | 6.2 | 9.37 | 4.85 | 32.5
C[C@H]1CCC/C=C/[C@@H]2C[C@H](OC(=O)c3ccc(N(CCCl)CCCl)cc3)C[C@H]2[C@H](OC(=O)c2ccc(N(CCCl)CCCl)cc2)/C=C/C(=O)O1 | 15.3 | 17.3 | 2.7 | 9.31 | 6.3 | 18.5
C[C@H]1CCC/C=C/[C@@H]2C[C@H](OC(=O)CCCc3ccc(N(CCCl)CCCl)cc3)C[C@H]2[C@H](OC(=O)CCCc2ccc(N(CCCl)CCCl)cc2)/C=C/C(=O)O1 | 15.6 | 19.5 | 2.7 | 67.4 | 7.25 | 20.4
C[C@H]1CCC/C=C/[C@@H]2C[C@H](OC(=O)CCCc3ccc(N(CCCl)CCCl)cc3)C[C@H]2[C@H](O)/C=C/C(=O)O1 | 13.8 | 15.5 | 3.2 | 34.7 | 4.86 | 6.84
C[C@H]1CCC/C=C/[C@@H]2C[C@H](O)C[C@H]2[C@H](O)/C=C/C(=O)O1 [BREFELDIN A] | 0.82 | < 0.001 |  | 0.025 | 0.024 | 
